Measurements from different studies.
Lines come from different studies, so protocols differ.
Target: Calcium/calmodulin-dependent protein kinase type II subunit alpha (CAMK2A, Homo sapiens, UniProt Q9UQM7)

SMILES	assay	conditions	quantity	result
N#Cc1ccc(Nc2ccc3[nH]c(=O)[nH]c3c2)c(Cl)c1	cell-free assay, competition with immobilised ligand	1 µM	remaining binding	84%
C[S+]([O-])c1ccc(-c2nc(-c3ccncc3)c(-c3ccc(F)cc3)[nH]2)cc1 (stereo not shown)	cell-free assay	0.5 µM	remaining signal	101%
Cn1c2c(c3ccc(Cl)c(Cl)c31)C(C#N)C1(CCNCC1)NC2=O (racemic)	thermal stability, DSF	10 µM	ΔTm	1.2 °C
Cc1ccc(C(=O)Nc2ccc(CN3CCN(C)CC3)c(C(F)(F)F)c2)cc1C#Cc1cnc2cccnn12	enzyme activity, inhibitor	23.5 nM	remaining activity	95%
N#CCCc1ccc2c(c1)-c1[nH]c3ccc([N+](=O)[O-])cc3c1CC(=O)N2	cell-free assay	0.5 µM	remaining signal	69.1%
CCCS(=O)(=O)Nc1ccc(F)c(C(=O)c2c[nH]c3ncc(-c4ccc(Cl)cc4)cc23)c1F	enzyme activity, inhibitor	1 µM	inhibition	< 20%
Cn1c2c(Cl)c(Cl)ccc2c2cc(N)[nH]c(=O)c21	thermal stability, DSF	10 µM	ΔTm	0.9 °C
CNC(=O)c1ccc(Nc2ncc(C(F)(F)F)c(NCc3nccnc3N(C)S(C)(=O)=O)n2)cc1	cell-free assay, competition with immobilised ligand	0.1 µM	remaining binding	83%
CC(C)(C)c1nc2c(s1)c1nc(N)ncc1c1ccc(NS(=O)(=O)c3c(F)cccc3F)c(F)c12	enzyme activity, inhibitor, radiometric	1 µM	remaining activity	80%
CC(C)(O)[C@H]1CC[C@H](Nc2ccc3ncc(-c4cccc(C(F)(F)F)c4)n3n2)CC1	enzyme activity, inhibitor	1 µM	remaining activity	80.7%
COc1cc2ncnc(Nc3ccc(Oc4ccccc4)cc3C)c2cc1OC	enzyme activity, inhibitor	1 µM	inhibition	-1%
O=C(Nc1cnn(-c2csc(C(=O)NC3COC3)c2)c1)Nc1ccccc1Cl	enzyme activity, inhibitor	5 µM	remaining activity	100%
CN(C)C(=O)Cn1cc(-c2nc(C3(c4ccc(-c5cnc(N)nc5)cc4)CC3)no2)cn1	cell-free assay, competition with immobilised ligand	1 µM	remaining binding	100%
Cn1c2c(Cl)c(Cl)ccc2c2cc[nH]c(=O)c21	thermal stability, DSF	10 µM	ΔTm	0.4 °C
O=C(Nc1ccc(Oc2ccc(F)cc2)cc1)N1CCc2ncccc2[C@H]1c1ccc(F)cc1	cell-free assay, competition with immobilised ligand	1 µM	remaining binding	88%
Cn1c2c(Cl)c(Cl)ccc2c2cn[nH]c(=O)c21	thermal stability, DSF	10 µM	ΔTm	0.8 °C
O=C1NC(c2ccccn2)Sc2ccccc21 (stereo not shown)	cell-free assay, competition with immobilised ligand	1 µM	remaining binding	100%
Cc1ccc(NC(=O)c2ccc(CN3CCN(C)CC3)cc2)cc1Nc1nccc(-c2cccnc2)n1	enzyme activity, inhibitor	0.5 µM	activity vs control	100%
CCC(=N\O)/C(C)=C/c1ccc(F)cc1	cell-free assay, competition with immobilised ligand	1 µM	remaining binding	81%
CS(=O)(=O)CCNCc1ccc(-c2ccc3ncnc(Nc4ccc(OCc5cccc(F)c5)c(Cl)c4)c3c2)o1	cell-free assay	0.5 µM	remaining signal	98.6%
CSc1nc(C)c(-c2ccnc(Nc3ccc(N4CCOCC4)cc3)c2)[nH]1	enzyme activity, inhibitor	10 µM	inhibition	-5.7%
CCS(=O)(=O)c1cc2cc(C[C@@](O)(CC(C)(C)c3ccc(F)cc3C(N)=O)C(F)(F)F)[nH]c2cn1	cell-free assay, competition with immobilised ligand	1 µM	remaining binding	100%
Cn1c2c(c3ccc(Cl)c(Cl)c31)C(C#N)C1(CCCC1)NC2=O (stereo not shown)	thermal stability, DSF	10 µM	ΔTm	0.9 °C
Cc1noc([C@H]2C[C@@H](c3ccc(C(F)(F)F)cc3)CN(C(=O)N3CCS(=O)(=O)C3)C2)n1	cell-free assay, competition with immobilised ligand	1 µM	remaining binding	100%
O=C(Nc1cnn(-c2csc(C(=O)NC3COC3)c2)c1)Nc1c(F)cccc1Cl	enzyme activity, inhibitor	5 µM	remaining activity	99.4%
